Sampled rows, rich in hits. Any-hit rate of the full collection: about 2.6%.
LMPTP block: LMPTP (human) inhibition | inhibition, % at 20 µM | recombinant LMPTP-A, OMFP fluorogenic substrate, fluorescence intensity | P24666 | AID 651560 | hit rate 0.22% among 360,000;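 active = compounds that cut the enzyme signal by at least half of the control window in the single-dose screen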;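 also: plate controls were DMSO wells with enzyme plus substrate for no effect and substrate without enzyme for full effect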
Target sequence (P24666 whole entry, looked up): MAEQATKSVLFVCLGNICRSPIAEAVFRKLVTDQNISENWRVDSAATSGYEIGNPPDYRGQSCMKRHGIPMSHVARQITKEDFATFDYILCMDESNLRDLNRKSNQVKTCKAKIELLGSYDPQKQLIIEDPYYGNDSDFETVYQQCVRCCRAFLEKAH
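Assay system: LMPTP-A phosphatase enzyme | Input: 0.625 nM enzyme | Also added: Fluorogenic phosphatase substrate OMFP at 400 µM final | Compound dosing: One test concentration per compound, 20 µM, with 3% DMSO overall | Schedule: 50 min enzyme reaction at room temperature, protected from light | Signal: Fluorescence intensity | Benchmarks: no-enzyme and uninhibited controls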
STEP inh: inhibitors of human striatal-enriched phosphatase STEP; recombinant STEP, OMFP fluorogenic substrate, fluorescence; inhibition, % at 20 µM; hit rate 0.25% among 360,000; AID 588621;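 active = inhibition at 20 µM, scaled per plate between control wells, above about 37%, limit read from the data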;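 also: 0% = DMSO with enzyme and substrate and 100% = substrate only without enzyme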
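Material: STEP (striatal-enriched tyrosine phosphatase) enzyme, cell-free | Medium: 50 mM Bis-Tris pH 6.0 with 2.5 mM DTT and 0.005% Tween 20 | Read-out: Percent inhibition scaled to no-enzyme and uninhibited-enzyme controls, plate-pattern corrected | Signal: Fluorescence read at 480 nm ex / 540 nm em | Times: 20 min reaction, room temperature, in the dark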
NadD block: blocks S. aureus nicotinate mononucleotide adenylyltransferase. purified NadD enzyme, colorimetric absorbance read-out. inhibition, % at 20 µM. hit rate 0.78% among 360,000; in the data active = inhibition above about 26%
rCAG binder: r(CAG) repeat RNA binding; TO-PRO-1 dye displacement fluorescence; inhibition, % at 3 µM; hit rate 1.3% among 370,000; AID 651821;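 active = inhibition above the plate cutoff, the mean of all test compounds on that plate plus 3 SD, cut at about 35% in these data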;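 also: 0% = DMSO alone and 100% = 100 µM mitoxantrone as full dye displacement; higher means more dye released from RNA so lower well fluorescence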
Scp1 inh: Scp-1 (human) phosphatase inhibition; Q9GZU7; Recombinant Scp1, phosphopeptide, malachite green phosphate absorbance; inhibition, % at 20 µM; hit rate 0.88% among 340,000;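 active = inhibition above about 50% at 20 µM, limit read from the data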;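 also: plate controls were DMSO wells with enzyme for no effect and wells lacking enzyme for full effect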
Target sequence (Q9GZU7 76-261 limits assumed): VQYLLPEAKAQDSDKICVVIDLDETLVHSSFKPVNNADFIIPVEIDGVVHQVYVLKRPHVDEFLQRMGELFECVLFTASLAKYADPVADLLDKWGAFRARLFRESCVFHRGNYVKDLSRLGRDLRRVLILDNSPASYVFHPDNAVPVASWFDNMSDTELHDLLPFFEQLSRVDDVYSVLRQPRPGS
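System: truncated SCP-1 phosphatase (76-261aa); medium: Tris acetate buffer pH 5.5 with MgCl2 and Tween-20; incubation: 45 min room-temperature reaction, 5 min colour, 30 min stabiliser; compound: single 20 µM dose, 1% DMSO; reagent: Phosphorylated 17-residue peptide substrate; read-out: % inhibition at 20 µM; technique: colorimetric free-phosphate detection, absorbance 630 nm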
Scp1 confirm: confirmation of human Scp-1 phosphatase inhibitors | shares compounds with Scp1 inh | recombinant SCP-1 catalytic domain, phosphate release, malachite green absorbance | inhibition, % at 20 µM | hit rate 61% among 2,500;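 also: plate controls were DMSO with enzyme for no effect and buffer wells lacking enzyme for full effect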
MG interference: interferes with malachite green readout, flagging false Scp-1 hits | shares compounds with Scp1 inh | AID 540313 | Colorimetric interference counterscreen, malachite green absorbance 630 nm | apparent inhibition (interference), % at 20 µM | 2,500 tested, under 10 active;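 also: compounds added after enzyme reaction finished so only phosphate colour detection is probed; plate controls were DMSO wells with completed Scp-1 reaction for no effect and substrate wells lacking enzyme for full effect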
Scp1 DSF: validation of human Scp-1 inhibitors by thermal shift binding; shares compounds with Scp1 inh; thermal shift relative to vanadate control, % at 40 µM; AID 540329; hit rate 25% among 1,500; Recombinant SCP1, Sypro Orange thermal shift Tm;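 active = substances whose mean melting-temperature shift, as a percentage of the reference inhibitor's shift, reaches about 5.3%, limit read from the data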;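 also: 0% = Tm of DMSO wells and 100% = Tm with sodium orthovanadate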
* = called active by the depositor; . = no result shown.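 The calls were made as follows, unless noted: active = inhibition of at least 30% at 20 µM; inactive = the rest.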

SMILES	LMPTP block	STEP inh	NadD block	rCAG binder	Scp1 inh	Scp1 confirm	MG interference	others
COCCCN1C(=O)[C@H](CC(=O)N2CCSCC2)[C@]2(C(=O)OC)CCCCC=C12	.	.	.	4.3	.	.	.
CCCCN1C(=O)N2Cc3cc(OC)ccc3C2CS1(=O)=O (stereo not drawn)	.	.	.	0.1	.	.	.
Cc1ccccc1NC(=O)C1CCCN1S(=O)(=O)c1cccnc1 (stereo not drawn)	.	.	.	1.9	.	.	.
N#Cc1ccccc1S(=O)(=O)N1CCN(C(=O)C2COc3ccccc3O2)CC1 (stereo not drawn)	19.4	6.2	-4.6	6.8	74.1*	73.0*	-9.5	Scp1 DSF=-9.1
O=c1c2cc(Br)ccc2nc(-c2ccc(Cl)cc2)n1O	50.9*	95.5*	-4.1	4.8	65.5*	.	.
COc1ccc(-n2c(C)c3c(OC)cccc(=O)c3c2C)cc1	3.8	1.2	11.2	11.3	-7.7	.	.
CC1CCN(S(=O)(=O)c2ccc(NC(=O)Cc3cccs3)cc2)CC1	3.5	-0.4	-4.0	24.0	77.3*	59.9*	-25.5	Scp1 DSF=5.8*
Cn1c(SCC(=O)Nc2nncs2)nnc1C1CC1	-0.4	29.4	-1.8	6.7	79.2*	52.8*	-15.1	Scp1 DSF=5.5*
OC(COC1CCCCC1)CN1CCCCC1 (stereo not drawn)	1.4	1.6	-1.0	0.2	55.2*	-18.1	-16.7
O=C(N[C@H]1C[C@@H]2O[C@@H](CO)CC[C@@H]2O[C@@H]1CCc1ccc(-c2cccnc2)cc1)c1cccc(F)c1	.	.	.	1.0	.	.	.
Fc1ccccc1Sc1ccccc1CNC1=NCCN1	-1.4	-3.3	16.6	1.3	97.4*	84.0*	-14.8	Scp1 DSF=-13.8
COc1ccc(NC(=O)NNC(=O)c2ccc(-c3ccccc3)cc2)c(OC)c1	3.8	5.2	1.0	4.7	1.7	.	.
Cc1cccc(C)c1NC(=O)CSc1nnc(NC(=O)c2ccccc2C(=O)O)s1	-1.1	0.3	-3.7	0.1	65.2*	2.0	-12.9
COC(=O)[C@]12C[C@H](CC(=O)NCCc3ccccc3OC)C(=O)N(CCc3ccc(OC)c(OC)c3)C1=C[C@H](C(C)(C)C)O[C@@H]2C	.	.	.	2.3	.	.	.
Cc1ccc(NC(=O)CN(C)S(=O)(=O)c2ccc3c(c2)n(C)c(=O)c(=O)n3C)c(C)c1	-2.0	0.7	6.9	-2.0	0.6	.	.
COC(=O)[C@]12C[C@H](CC(=O)N3CCC(c4ccccc4)CC3)C(=O)N(CCC3=CCCCC3)C1=C[C@H](C(C)C)O[C@@H]2C1CC1	.	.	.	7.4	.	.	.
O=C(CSc1nnc(NC(=O)c2ccccc2C(=O)O)s1)Nc1ccccc1Cl	-0.3	-2.5	6.5	3.2	2.7	.	.
CCOC(=O)[C@@]12CCCC3=C1N(CCC3)C(=O)[C@H]2CC(=O)NCc1cccc2ccccc12	.	.	.	2.2	.	.	.
CCOC(=O)C1CCN(C(=O)CCCCn2c(=O)[nH]c3ccccc3c2=O)CC1	-0.1	-0.4	-3.1	-9.1	68.2*	-15.3	-6.8
COc1ccc([N+](=O)[O-])cc1NC(=O)CCS(=O)(=O)c1ccc(Br)cc1	0.2	8.2	-9.1	4.6	95.1*	62.3*	-17.8	Scp1 DSF=-4.0
COc1ccccc1C(C)Nc1nc(-c2cccnc2)nc2ccccc12 (stereo not drawn)	14.3	0.6	-3.6	-0.9	61.3*	-8.1	-12.6
CC(=O)Nc1ccc2c(COC(=O)CC3Sc4ccccc4NC3=O)cc(=O)oc2c1 (stereo not drawn)	14.2	12.1	7.0	9.7	57.1*	69.8*	-9.8	Scp1 DSF=3.7
CC1(C)C[C@H](O)[C@]2(CO)CC[C@]3(C)C(=CCC4[C@@]5(C)CC[C@H](O)C(C)(C)C5CC[C@]43C)[C@@H]2C1 (stereo partly drawn)	0.3	0.6	5.0	-2.6	-1.3	.	.
Cc1cc(-c2ccccc2)nc2c(Br)c(C(=O)O)nn12	1.8	12.9	-7.0	.	94.8*	61.3*	-19.4	Scp1 DSF=8.2*
O=C(NCCCO)c1cc([N+](=O)[O-])cc2c1C=Cc1ccccc1O2	-1.9	-1.2	12.7	1.7	98.5*	-3.2	-7.3

Source: PubChem (several laboratories)
